According to PMC9358627 (Journal of clinical pharmacology, 2021):
Like-named read-outs stand apart in the source and are kept apart here.

How the values were obtained:
[1] = type: in vivo; details: human, plasma, oral, C12hr, phenotypic mean (±95% CI)
Summary of the method: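 Stable kidney transplant recipients had held fixed doses for ≥7 days. Around 7 AM, after a 0-h draw, they took the oral test compound with a calcineurin inhibitor. Plasma was sampled serially over 12 h, iced, spun and stored at −70°C. LC/MS with internal standards (LLOQ 0.072 µg/mL) gave the 12-h trough. Three ABCC2 SNPs were TaqMan-genotyped in duplicate. THESIAS maximum-likelihood analysis estimated haplotype phenotypic means with 95% CI.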

[2] = type: in vivo, human; details: for AUC: Mycophenolic acid AUC6-12hr
Summary of the method: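 Steady state with the same oral dose for ≥7 days, calcineurin inhibitor co-therapy. Pre-dose sample, then dosing ~7 AM, meals at 4 h, serial sampling over 12 h. Plasma iced, centrifuged, stored −70°C. LC/MS of test compound and its glucuronide, LLOQ 0.072 µg/mL. Non-compartmental AUC0-12h by linear trapezoidal rule. […] AUC6-12h/AUC0-12h gauges enterohepatic circulation.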

[3] = following oral drug administration; attributed to enterohepatic circulation; ref [8],[12]; cited from earlier work
[4] = Mycophenolic acid pharmacokinetic parameters by individual ABCC2 SNP genotype; type: in vivo; details: human, plasma, oral, mean; for AUC(0-t): Mycophenolic acid AUC0-12hr; for clearance: Mycophenolic acid Clearance
Summary of the method: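 Stable transplant recipients were studied at steady state. Oral test compound was given with a calcineurin inhibitor, with meals 4 h post-dose. Serial 12-h plasma was analysed by LC/MS (standard curve 0.145–15.5 µg/mL). AUC0-12h came from the linear trapezoidal rule, non-compartmental. […] ABCC2 −24C>T, 1249G>A and 3972C>T were genotyped by TaqMan allelic discrimination, 10 ng DNA, in duplicate.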

[5] = human, in vivo, oral
Summary of the method: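 Patients at steady state, same oral calcineurin inhibitor dose for ≥7 days. 0-h blood drawn before the ~7 AM dose to give trough. Samples iced, centrifuged, harvested within 60 min, stored −70°C until assay.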

[6] = ABCC2 1249 G>A (rs2273697) All, N=147
[7] = ABCC2 3972 C>T (rs 3740066) All, N=146
[8] = ABCC2 −24C>T (rs717620) All, N=147

In the case of COc1c(C)c2c(c(O)c1C/C=C(\C)CCC(=O)O)C(=O)OC2 [Mycophenolic acid, mycophenolic acid], the concentration at 12 h ([1]; All (N=147), variant haplotype (CGT)) is reported as 1010 ng/mL, the concentration at 12 h ([1]; All (N=147), wildtype haplotype (CGC)) is reported as 1630 ng/mL and the concentration at 12 h ([1]; Cyclosporine Group (n=80), variant haplotype (CGT)) is reported as 783 ng/mL. For the same compound, the concentration at 12 h ([1]; Cyclosporine Group (n=80), wildtype haplotype (CGC)) was 965 ng/mL, the concentration at 12 h ([1]; Tacrolimus Group (n=67), variant haplotype (CGT)) was 1330 ng/mL and the concentration at 12 h ([1]; Tacrolimus Group (n=67), wildtype haplotype (CGC)) was 2250 ng/mL. For the same compound, the “Mycophenolic acid CL/F” value ([2]; All (N=147), steady state, oral, mean ± SD) was 15.99 ± 9.41 L/h, the “Enterohepatic Recirculation, patients” value ([2]; Cyclosporine (n=80), 36 patients) was 36 (45.0%) and the “Mycophenolic acid CL/F” value ([2]; Cyclosporine Group (n=80), mycophenolate mofetil, mean ± SD) was 20.50 ± 9.99 L/h. The “Mycophenolic acid AUC0-12hr” value ([2]; Cyclosporine Group (n=80), mean ± SD) was 40.82 ± 17.60 mg●hr/L, the “Enterohepatic Recirculation, patients” value ([2]; Tacrolimus (n=67), 52 patients) was 52 (77.61%) and the “Mycophenolic acid CL/F” value ([2]; Tacrolimus Group (n=67), enteric-coated mycophenolate sodium, mean ± SD) was 10.60 ± 4.71 L/h. It also gave an AUC(0-t) ([2]; human, plasma, oral, Mycophenolic acid AUC0-12hr, Tacrolimus Group (n=67), mean ± SD) of 68900 ± 30900 ng·h/mL, an AUC ([2]; human, plasma, oral, All (N=147), mean ± SD) of 19100 ± 15200 ng·h/mL and an AUC ([2]; human, plasma, oral, Cyclosporine Group (n=80), mean ± SD) of 13100 ± 7150 ng·h/mL. For the same compound, the AUC ([2]; human, plasma, oral, Tacrolimus Group (n=67), mean ± SD) was 26200 ± 18800 ng·h/mL, the “patients achieving the therapeutic range of AUC0-12h from 30 to 60 mg●h/L” value ([2]; patients receiving cyclosporine) was 56.3% and the “patients achieving the therapeutic range of AUC0-12h from 30 to 60 mg●h/L” value ([2]; tacrolimus group) was 34.3%. For the same compound, the slower apparent clearance ([2]; tacrolimus group compared with cyclosporine group) was 48%, the “patients exhibiting enterohepatic circulation” value ([2]; tacrolimus regimen) was “More than 75%” and the “secondary mycophenolic acid peak, time of appearance” value [3] was 6 to 12 h. For the same compound, the AUC(0-t) [4, 6] was 53600 ng·h/mL, the AUC(0-t) [4, 7] was 53400 ng·h/mL and the AUC(0-t) [4, 8] was 53600 ng·h/mL. For the same compound, the clearance [4, 6] was 266 mL/min, the clearance [4, 7] was 268 mL/min and the clearance [4, 8] was 266 mL/min.

Compound C=CC[C@@H]1/C=C(\C)C[C@H](C)C[C@H](OC)[C@H]2O[C@@](O)(C(=O)C(=O)N3CCCC[C@H]3C(=O)O[C@H](/C(C)=C/[C@@H]3CC[C@@H](O)[C@H](OC)C3)[C@H](C)[C@@H](O)CC1=O)[C@H](C)C[C@@H]2OC [Tacrolimus, tacrolimus] has a concentration at 0 h [5] of 7.2 ± 1.89 ng/mL.
